Assay [1] concerns MDA-MB-435. In words: Growth inhibitory concentration required against human breast MDA-MB-435 cancer cell line. It counts as functional. In outline:
(§1)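 Screen over 10^-4 to 10^-8 M in a human cancer cell line panel. GI50 is the concentration giving 50% growth inhibition of the individual cell line.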

Assay [2] deals with Tubulin (Bos taurus, UniProt Q6B856+Q862L2+Q862F3). In words: Inhibitory concentration against bovine tubulin polymerization. It is filed as functional. In outline:
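Bovine brain tubulin, 1.2 mg/mL (12 μM), was preincubated with a range of compound concentrations and then chilled on ice. GTP was added and assembly followed by turbidity at 350 nm for 20 min at 26 °C. IC50 is the concentration halving assembly at 20 min, from at least two independent assays.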

Assay [3] deals with UACC-62. Kind of assay: Growth inhibitory concentration required against human melanoma UACC-62 cancer cell line. It is filed as functional. The method, boiled down:
as §1

The test system of assay [4] is HOP-62. Kind of assay: Growth inhibitory concentration against human lung cancer HOP-62 cell line. It is filed as functional. The method, boiled down:
as §1

Assay [5] relates to SF-539. In words: Growth inhibitory concentration required against human CNS SF-539 cancer cell line. It counts as functional. The method, boiled down: as §1
Assay [6] deals with OVCAR-3. In words: Growth inhibitory concentration required against human ovarian OVCAR-3 cancer cell line. It counts as functional. The method, boiled down: as §1
The subject of assay [7] is SN12C. Kind of assay: Growth inhibitory concentration required for against human renal SN12C cancer cell line. It is filed as functional. In outline: as §1
For assay [8], the system named is HUVEC. Kind of assay: Inhibitory concentration required against growth of HUVEC […] cell line. It counts as functional, cell-based. The settings on record: Homo sapiens. The method, boiled down: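 HUVEC, used up to five passages in EGM with bovine brain extract and antibiotic-antimycotic, seeded at 3000 cells/well and attached overnight. Cells were exposed to compound for 48 h. Proliferation was read by BrdU-incorporation colorimetric ELISA or by cell counting, in triplicate, with experiments repeated at least twice.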

Assay [9] deals with MDA-MB-231. In words: Inhibitory concentration against growth of MDA-MB-231 cancer cell line. The settings on record: Homo sapiens. It is filed as functional, cell-based. The method, boiled down:
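MDA-MB-231 cells in DMEM/F12 (1:1) with 10% FBS, seeded at 1000 cells/well and attached overnight. Cells were exposed to compound for 48 h. Proliferation was read by BrdU-incorporation colorimetric ELISA or by cell counting, in triplicate, with experiments repeated at least twice.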

The test system of assay [10] is HCT-116. In words: Growth inhibitory concentration against human colon cancer HCT116 cell line. It counts as functional. In outline: as §1
The subject of assay [11] is DU-145. Kind of assay: Growth inhibitory concentration required against human prostate DU-145 cancer cell line. It is filed as functional. The method, boiled down:
as §1

Assay [12] is described as follows: Average concentration required for 50% growth inhibition of human cancer cell line (tested). It counts as functional. The settings on record: Cancer cell lines. In outline: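 Mean graph midpoint: average of the individual cell line GI50 values across all cancer lines screened over 10^-4 to 10^-8 M. GI50 values falling outside this range were set to 10^-8 M (below) or 10^-4 M (above).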

Molecules are shown by their SMILES.

Turning to `C[C@]12CC[C@@H]3c4ccc(O)cc4CCC3[C@@H]1CCC2(F)F` (single isomer, unassigned), the GI50 (as a rule, the concentration that inhibits growth by half) was determined as 15.8 µM in assay [1]; 14.1 µM in assay [3]; 19.5 µM in assay [4]; 17.4 µM in [5]; 11 µM in assay [6]; 18.6 µM in [7]. The 50% growth inhibitory concentration (GI50) in [10] amounted to 14.5 µM; in [11], 16.6 µM; in assay [12], 16.6 µM. In addition, the concentration for half-maximal inhibition (IC50) (commonly the midpoint of a concentration-inhibition curve) in [2] was greater than 40 µM; in [8] it was 6.6 µM; in assay [9] it was 54.4 µM.
Consider `COc1cc2c(cc1O)CCC1[C@@H]2CC[C@@]2(C)[C@H]1CCC2(F)F` (single isomer, unassigned), for which the GI50 in assay [1] was determined as 35.5 µM; in assay [3] it was 58.9 µM; in assay [4] it was 81.3 µM; in [5], 31.6 µM; in assay [6] it was 43.7 µM; in [7], 24.5 µM. Further, the values for the GI50 in assay [10], in assay [11] and in assay [12] were 66.1 µM, 56.2 µM and 40.7 µM, respectively. The IC50 in [2] is greater than 40 µM; in assay [8], 58.3 µM; in assay [9], 70.8 µM.
`CC#Cc1cc2c(cc1O)CC[C@@H]1[C@@H]2CC[C@]2(C)[C@@H](O)CC[C@@H]12`: the IC50 was 0.52 µM in assay [8] and 3.99 µM in [9].
Take `C[C@]12CC[C@@H]3c4cc(CO)c(O)cc4CC[C@H]3[C@@H]1CC[C@@H]2O`: the GI50 in assay [1] turned out to be 24 µM; in assay [3], 23.4 µM; in assay [4], 72.4 µM; in assay [5] it was 38 µM; in assay [6], 31.6 µM; in [7], 63.1 µM. In addition, the 50% growth inhibitory concentration (GI50) in [10] is 74.1 µM; in assay [11], 70.8 µM; in [12], 34.7 µM. Moreover, the IC50 is greater than 40 µM in [2], 7.73 µM in [8] and 99.2 µM in [9].
Turning to `CN(C)CCC/N=C/c1cc2c(cc1O)CC[C@@H]1[C@@H]2CC[C@]2(C)[C@@H](O)CC[C@@H]12`, the GI50 in assay [1] was 22.9 µM; in assay [3], 13.8 µM; in assay [4], 21.4 µM; in assay [5] it was 18.2 µM; in assay [6] it was 19.5 µM; in assay [7], 25.7 µM. Moreover, the GI50 in assay [10] came to 12.6 µM; in assay [11] it was 20.9 µM; in [12], 20 µM. The molecule also gave an IC50 in assay [2] greater than 40 µM.
As to `COc1cc2c(cc1O)CC[C@@H]1[C@@H]2CC[C@@]2(C)[C@H]1CC[C@@]2(O)C(F)(F)F`, the GI50 in assay [1] is 16.2 µM; in assay [3], 18.2 µM; in [5], 19.5 µM; in assay [6] it was 15.8 µM; in assay [7], 24.5 µM; in assay [10], 22.4 µM. For the same molecule, the values for the GI50 in [11] and in assay [12] were 18.2 µM and 19.5 µM, respectively. Also, the IC50 in [2] was greater than 40 µM; in [8], 40 µM; in assay [9], 49.3 µM.
As for `C=C1CC[C@H]2[C@@H]3CCc4cc(O)c(OCC)cc4[C@H]3CC[C@]12C`, the GI50 in [1] came to 0.08 µM; in assay [3], 0.54 µM; in assay [4], 0.56 µM; in assay [5], 0.12 µM; in [6] it was 0.28 µM; in assay [7], 0.19 µM. Besides, the values for the GI50 in assay [10], in [11] and in assay [12] were 0.6 µM, 0.47 µM and 0.79 µM, respectively. Besides, the IC50 stood at 2.9 µM in [2], 0.26 µM in assay [8] and 0.7 µM in [9].
For the molecule `CC#Cc1cc2c(cc1O)CC[C@@H]1[C@@H]2CC[C@@]2(C)[C@H]1CC[C@]2(C)O`, the GI50 in assay [1] was found to be 0.3 µM; in assay [3], 4 µM; in assay [4], 3.1 µM; in assay [5], 2.6 µM; in assay [6], 1.5 µM; in [7] it was 7.4 µM. Further, the GI50 in [10] is 4.3 µM; in [11] it was 4.1 µM; in assay [12], 3.2 µM. Besides, the values for the IC50 in assay [2], in assay [8] and in [9] were 11 µM, 1.94 µM and 5.99 µM, respectively.
Regarding `CCC(=O)c1cc2c(cc1O)CC[C@@H]1[C@@H]2CC[C@]2(C)[C@@H](O)CC[C@@H]12`, the GI50 in [1] was 2.4 µM; in assay [3] it was 11.5 µM; in assay [4], 15.1 µM; in assay [5] it was 11.7 µM; in assay [6], 4 µM; in assay [7], 13.8 µM. Moreover, the GI50 in [10] was found to be 9.3 µM; in [11], 15.5 µM; in assay [12] it was 12 µM. The 50% inhibitory concentration (IC50) in [2] is greater than 40 µM; in assay [8], 22.5 µM; in assay [9], 15.8 µM.
In the case of `C[C@]12CC[C@@H]3c4cc(/C=N/C5CC5)c(O)cc4CC[C@H]3[C@@H]1CC[C@@H]2O`, the GI50 in assay [1] is 16.2 µM; in [3] it was 16.2 µM; in assay [4] it was 24 µM; in assay [5], 17 µM; in assay [6], 14.5 µM; in assay [7], 70.8 µM. Besides, the GI50 was 12.3 µM in assay [10], 16.6 µM in assay [11] and 16.6 µM in assay [12]. In [2], the half-inhibitory concentration (IC50) was greater than 40 µM.
On to `C=CCc1cc2c(cc1O)CC[C@@H]1[C@@H]2CC[C@]2(C)[C@@H](O)CC[C@@H]12`, for which the concentration for 50% growth inhibition (GI50) came out at 15.1 µM in [1]; 13.2 µM in assay [3]; 13.8 µM in [4]; 21.9 µM in assay [5]; 21.9 µM in assay [6]; 18.2 µM in [7]. The results for the 50% growth inhibitory concentration (GI50) in assay [10], in assay [11] and in [12] were 14.1 µM, 24 µM and 18.2 µM, respectively. Also, the figures for the IC50 in assay [2], in assay [8] and in [9] were greater than 40 µM, 8.51 µM and 33.4 µM, respectively.
Regarding `C[C@]12CC[C@@H]3c4cc(C(F)(F)C(F)(F)F)c(O)cc4CC[C@H]3[C@@H]1CC[C@@H]2O`, the GI50 came out at 12 µM in assay [1]; 13.8 µM in assay [3]; 18.2 µM in assay [5]; 13.2 µM in assay [6]; 16.6 µM in assay [7]; 17.8 µM in assay [10]. For the same molecule, the results for the GI50 in [11] and in assay [12] were 14.5 µM and 18.6 µM, respectively. The IC50 in assay [2] was greater than 40 µM; in assay [8] it was 25 µM; in [9] it was 47.5 µM.
Consider `COc1cc2c(cc1O)CC[C@@H]1[C@@H]2CC[C@@]2(C)[C@H]1CC[C@]2(C)[C@H](O)c1ccccc1`, for which the 50% growth inhibitory concentration (GI50) in assay [1] was found to be 16.2 µM; in assay [3], 13.5 µM; in assay [4], 18.2 µM; in assay [5], 17.8 µM; in [6], 14.1 µM; in assay [7], 14.1 µM. For the same molecule, the GI50 in [10] is 17 µM; in assay [11], 5.1 µM; in assay [12], 14.5 µM. Further, the IC50 in [2] is greater than 40 µM; in [8] it was 21 µM; in assay [9], 47.2 µM.
For the molecule `CCOc1cc2c(cc1O)CC[C@@H]1[C@@H]2CC[C@]2(C)[C@@H](O)CC[C@@H]12`, the IC50 worked out at 0.12 µM in assay [8] and 0.55 µM in assay [9].
Consider `C[C@]1(O)CC[C@H]2[C@@H]3CCc4cc(O)ccc4[C@H]3CC[C@@]21C`, for which the GI50 in [1] is 0.19 µM; in [3] it was 1.48 µM; in [4], 18.2 µM; in assay [5] it was 0.35 µM; in [6] it was 0.66 µM; in assay [7], 10.2 µM. Also, the GI50 in assay [10] turned out to be 0.7 µM; in assay [11], 2 µM; in [12], 2.5 µM. Further, the values for the IC50 in [2], in assay [8] and in [9] were 5.6 µM, 3.09 µM and 7.14 µM, respectively.
For the molecule `C/C(COc1cc2c(cc1O)CC[C@@H]1[C@@H]2CC[C@]2(C)[C@@H](O)CC[C@@H]12)=N/O`, the GI50 in assay [1] is 24 µM; in assay [3], 15.5 µM; in assay [4], 23.4 µM; in [5], 20.9 µM; in assay [6], 20.4 µM; in [7] it was 27.5 µM. The figures for the GI50 in assay [10], in assay [11] and in [12] were 18.2 µM, 29.5 µM and 24 µM, respectively. In [2], this molecule displayed an IC50 greater than 40 µM.
Turning to `CC(=O)c1cc2c(cc1O)CC[C@@H]1[C@@H]2CC[C@]2(C)[C@@H](O)CC[C@@H]12`, the GI50 is 4.3 µM in assay [1]; 24.5 µM in assay [3]; 5.4 µM in assay [4]; 18.6 µM in assay [5]; 25.7 µM in [6]; 53.7 µM in assay [7]. In addition, the concentration for 50% growth inhibition (GI50) in [11] stood at 55 µM; in [12] it was 17.4 µM. Besides, the IC50 in assay [2] is greater than 20 µM; in [8], 15.6 µM; in assay [9] it was 13.6 µM.

For the origin of these results see ChEMBL document CHEMBL1138778, “Effects of altering the electronics of 2-methoxyestradiol on cell proliferation, on cytotoxicity in human cancer cell cultures, and on tubulin polymerization” (J Med Chem, 2004).
